We go through one compound from ChEMBL document CHEMBL3804799, “Synthesis and Biological Evaluation of Novel σ1 Receptor Ligands for Treating Neuropathic Pain: 6-Hydroxypyridazinones” (J Med Chem, 2016).

Data set [1] addresses Mu-type opioid receptor (Homo sapiens) (UniProt P35372). Description: Displacement of [3H]-diprenorphine from human mu-opiod receptor expressed in CHO cells at 1 uM after 150 mins by liquid scintillation counting analysis. Type of data set: cell-based. A general note: Loss of bound radioactivity is the signal in a displacement assay; it reports binding, not function.
Data set [2] relates to Rattus norvegicus. Description: Antiallodynic activity in po dosed Sprague-Dawley rat chronic constriction injury-induced neuropathic pain model assessed as inhibition of thermal hypersensitivity administered as single dose on day 15th post surgery by plantar test. Format: functional. Put shortly:
(§1)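 CCI or sham SD rats, 10 per group, dosed orally in 0.5% methylcellulose (10 mL/kg) twice daily on days 15–18. Tested after the first dose on day 15 and the last dose on day 18. Plantar test: after 30 min acclimation on a glass floor, radiant heat was applied under the hind paw and withdrawal latency recorded. 30 s cutoff; mean of four samplings.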

A short description of data set [3]: AUC (0 to last) in Sprague-Dawley rat at 5 mg/kg, iv by LC-MS/MS analysis. Particulars: in vivo. Type of data set: ADME, organism-based. On the set-up: dose 5 mg/kg, route intravenous, time 0 - last. The essentials:
(§2)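 Rats (n = 3/group) dosed via lateral tail vein, 5 mg/kg in 100% saline. Serial tail-vein blood into heparinized tubes at 30 min and 1, 2, 3, 4, 5, 6, 8 and 24 h. Plasma separated by centrifugation, proteins precipitated with acetonitrile, analysed by LC/MS.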

The test system of data set [4] is Mus musculus. In words: Antinociceptive activity in Kun Ming mouse assessed as paw licking time in delayed pain response phase at 80 mg/kg, ig administered 15 mins prior to formalin challenge measured after 15 to 45 mins post formalin dosing. Type of data set: functional. The essentials: (§3)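 Mice received 20 μL of 2.5% formalin (0.92% formaldehyde) in the dorsal right hind paw. Time spent licking or biting the paw was scored at 0–5 min (phase I) and 15–45 min (phase II), with a mirror behind the glass cylinder. Vehicle was 30% PEG 400 at 10 mL/kg, given 15 min before formalin. n = 10–12 per group. % antinociception = (LT_V − LT_D)/LT_V × 100.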

Data set [5] has as its system Mus musculus. Type of data set: toxicity, organism-based, Kun Ming. Particulars: in vivo, po, 80 mg/kg.
Data set [6] has as its system Mus musculus. Type of data set: toxicity, organism-based, Kun Ming. Particulars: in vivo, po, 40 mg/kg.
The nature of data set [7]: AUC (0 to infinity) in Sprague-Dawley rat at 80 mg/kg, po administered through gavage by LC-MS/MS analysis. Further details: dose 80 mg/kg, route oral, time infinity. Type of data set: ADME, organism-based. Particulars: in vivo. The essentials: (§4)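 Oral gavage to rats (n = 3/group), 80 mg/kg as suspension in 0.5% methylcellulose. Blood drawn serially from lateral tail vein into heparinized tubes at 30 min and 1, 2, 3, 4, 5, 6, 8 and 24 h. Plasma obtained by centrifugation, acetonitrile protein precipitation, LC/MS quantification.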

Data set [8] deals with Mus musculus. Description: Antinociceptive activity in Kun Ming mouse assessed as paw biting time in delayed pain response phase at 80 mg/kg, ig administered 15 mins prior to formalin challenge measured after 15 to 45 mins post formalin dosing. Type of data set: functional. The essentials: as §3
The target of data set [9] is T1, 5-hydroxytryptamine receptor 1A (Rattus norvegicus) (UniProt P19327).
T1 sequence (whole entry): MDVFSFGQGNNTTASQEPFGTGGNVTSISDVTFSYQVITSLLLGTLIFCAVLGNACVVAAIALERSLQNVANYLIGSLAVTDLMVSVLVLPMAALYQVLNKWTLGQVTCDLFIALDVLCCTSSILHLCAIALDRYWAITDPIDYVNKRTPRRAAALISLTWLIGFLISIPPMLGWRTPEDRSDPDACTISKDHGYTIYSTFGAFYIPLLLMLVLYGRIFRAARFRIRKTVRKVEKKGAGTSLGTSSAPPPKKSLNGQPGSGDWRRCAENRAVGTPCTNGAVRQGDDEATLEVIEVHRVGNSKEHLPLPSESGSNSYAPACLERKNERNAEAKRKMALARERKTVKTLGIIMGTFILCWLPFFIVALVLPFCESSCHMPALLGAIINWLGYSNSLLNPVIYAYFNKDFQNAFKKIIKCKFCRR
In words: Displacement of [3H]-8-OH-DPAT from 5HT1A receptor in rat cerebral cortex at 1 uM after 30 mins by liquid scintillation counting analysis. Type of data set: tissue-based.

The nature of data set [10]: Half life in Sprague-Dawley rat at 5 mg/kg, iv by LC-MS/MS analysis. Format: ADME, organism-based. Particulars: in vivo. The essentials: (§5)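 SD rats, n = 3/group. Dosing was either 5 mg/kg iv via tail vein in saline or 80 mg/kg by oral gavage as a suspension in 0.5% methylcellulose. Serial tail-vein blood was drawn into heparinized tubes at 0.5, 1, 2, 3, 4, 5, 6, 8 and 24 h. Plasma was separated, proteins precipitated with acetonitrile, and samples analysed by LC/MS.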

Data set [11] deals with Mus musculus. Description: Antiallodynic activity in ig dosed Kun Ming mouse assessed as inhibition of formalin-induced pain in delayed pain response phase administered 15 mins prior to formalin challenge measured after 15 to 45 mins post formalin dosing. Type of data set: functional. The essentials:
as §3

Data set [12] can be described thus: Acute toxicity in po dosed Kun Ming mouse assessed as mortality after 24 hrs. Format: organism-based. Particulars: in vivo. The essentials: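 Mice, 10 per group, given a single oral dose (10 mL/kg) of 0.5% methylcellulose vehicle or test compound at 200, 500, 1000, 1500 or 2000 mg/kg. Survivors were counted 24 h after dosing and percent mortality per group was calculated. LD50 was derived by statistical analysis.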

Data set [13] addresses Transient receptor potential cation channel subfamily V member 1 (Homo sapiens) (UniProt Q8NER1). Description: Inhibition of human TRPV-1 expressed in HEK293 cells at 1 uM by whole cell patch clamp method. Type of data set: cell-based. In general terms: In patch-clamp work, channel activity is measured electrically.
A short description of data set [14]: Clearance in Sprague-Dawley rat at 5 mg/kg, iv by LC-MS/MS analysis. Format: ADME, organism-based. Particulars: in vivo. Put shortly: as §5
For data set [15], the target named is Cannabinoid receptor 1 (Homo sapiens) (UniProt P21554). Description: Displacement of [3H]-CP-55940 from human CB1 receptor expressed in CHO cells at 1 uM after 90 mins by liquid scintillation counting analysis. Type of data set: cell-based.
The nature of data set [16]: Oral bioavailability in Sprague-Dawley rat at 80 mg/kg administered through gavage by LC-MS/MS analysis. Particulars: in vivo. Format: ADME, organism-based. The essentials:
as §5

The test system of data set [17] is Rattus norvegicus. Description: Antiallodynic activity in po dosed Sprague-Dawley rat chronic constriction injury-induced neuropathic pain model assessed as inhibition of thermal hypersensitivity administered as bid on day 15th and 18th post surgery by plantar test. Format: functional. The essentials: as §1
Data set [18] deals with Sodium-dependent serotonin transporter (Rattus norvegicus) (UniProt P31652). Description: Inhibition of 5HT transporter in rat cerebral cortex assessed as [3H]-paroxetine uptake at 1 uM after 10 mins by liquid scintillation counting analysis. Format: tissue-based.
The test system of data set [19] is Rattus norvegicus. In words: Antiallodynic activity in po dosed Sprague-Dawley rat chronic constriction injury-induced neuropathic pain model assessed as inhibition of mechanical allodynia administered as single dose on day 15th post surgery by Von frey test. Format: functional. The essentials: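 Sciatic nerve CCI in SD rats (Bennett–Xie) under 5% chloral hydrate: four loose 4-0 silk ligatures on the right sciatic nerve, about 1 cm proximal to the trifurcation. Oral dosing in 0.5% methylcellulose (10 mL/kg), twice daily on days 15–18. Testing followed the first dose on day 15 and the last dose on day 18. Mechanical withdrawal threshold by von Frey up–down method, four samplings averaged. 10 rats/group.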

Data set [20] is described as follows: AUC (0 to infinity) in Sprague-Dawley rat at 5 mg/kg, iv by LC-MS/MS analysis. Format: ADME, organism-based. On the set-up: dose 5 mg/kg, time infinity, route intravenous. Particulars: in vivo. Put shortly:
as §2

A short description of data set [21]: AUC (0 to last) in Sprague-Dawley rat at 80 mg/kg, po administered through gavage by LC-MS/MS analysis. Format: ADME, organism-based. On the set-up: dose 80 mg/kg, time 0 - last, route oral. Particulars: in vivo. The essentials: as §4
Data set [22] has as its target Sodium channel protein type 9 subunit alpha (Homo sapiens) (UniProt Q15858). In words: Inhibition of human Nav 1.7 expressed in HEK293 cells at 1 uM by electrophysiological assay. Type of data set: cell-based.

Transient receptor potential cation channel subfamily V member 1 (Homo sapiens), sequence (Q8NER1 whole entry): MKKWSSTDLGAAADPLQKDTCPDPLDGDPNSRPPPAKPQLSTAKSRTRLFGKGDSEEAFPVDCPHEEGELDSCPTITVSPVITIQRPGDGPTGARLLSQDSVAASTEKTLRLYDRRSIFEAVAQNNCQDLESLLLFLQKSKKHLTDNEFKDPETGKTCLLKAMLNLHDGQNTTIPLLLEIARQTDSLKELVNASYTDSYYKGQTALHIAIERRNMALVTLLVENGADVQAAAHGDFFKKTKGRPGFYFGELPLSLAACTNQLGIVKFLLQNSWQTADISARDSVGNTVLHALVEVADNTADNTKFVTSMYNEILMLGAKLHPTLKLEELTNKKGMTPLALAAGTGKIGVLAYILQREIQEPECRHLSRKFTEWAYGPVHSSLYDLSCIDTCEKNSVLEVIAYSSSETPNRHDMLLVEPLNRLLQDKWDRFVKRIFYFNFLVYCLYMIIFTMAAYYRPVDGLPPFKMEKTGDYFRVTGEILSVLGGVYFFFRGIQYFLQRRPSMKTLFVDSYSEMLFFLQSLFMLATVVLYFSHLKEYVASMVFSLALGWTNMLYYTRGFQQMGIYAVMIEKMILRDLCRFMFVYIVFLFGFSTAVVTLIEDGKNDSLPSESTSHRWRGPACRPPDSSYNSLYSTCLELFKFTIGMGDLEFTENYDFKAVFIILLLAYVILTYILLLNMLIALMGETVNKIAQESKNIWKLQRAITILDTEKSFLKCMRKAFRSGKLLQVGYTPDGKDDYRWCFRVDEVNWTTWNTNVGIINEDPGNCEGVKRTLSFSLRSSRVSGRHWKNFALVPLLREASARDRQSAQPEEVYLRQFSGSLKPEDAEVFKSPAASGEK
Sodium channel protein type 9 subunit alpha (Homo sapiens), sequence (Q15858 whole entry, looked up): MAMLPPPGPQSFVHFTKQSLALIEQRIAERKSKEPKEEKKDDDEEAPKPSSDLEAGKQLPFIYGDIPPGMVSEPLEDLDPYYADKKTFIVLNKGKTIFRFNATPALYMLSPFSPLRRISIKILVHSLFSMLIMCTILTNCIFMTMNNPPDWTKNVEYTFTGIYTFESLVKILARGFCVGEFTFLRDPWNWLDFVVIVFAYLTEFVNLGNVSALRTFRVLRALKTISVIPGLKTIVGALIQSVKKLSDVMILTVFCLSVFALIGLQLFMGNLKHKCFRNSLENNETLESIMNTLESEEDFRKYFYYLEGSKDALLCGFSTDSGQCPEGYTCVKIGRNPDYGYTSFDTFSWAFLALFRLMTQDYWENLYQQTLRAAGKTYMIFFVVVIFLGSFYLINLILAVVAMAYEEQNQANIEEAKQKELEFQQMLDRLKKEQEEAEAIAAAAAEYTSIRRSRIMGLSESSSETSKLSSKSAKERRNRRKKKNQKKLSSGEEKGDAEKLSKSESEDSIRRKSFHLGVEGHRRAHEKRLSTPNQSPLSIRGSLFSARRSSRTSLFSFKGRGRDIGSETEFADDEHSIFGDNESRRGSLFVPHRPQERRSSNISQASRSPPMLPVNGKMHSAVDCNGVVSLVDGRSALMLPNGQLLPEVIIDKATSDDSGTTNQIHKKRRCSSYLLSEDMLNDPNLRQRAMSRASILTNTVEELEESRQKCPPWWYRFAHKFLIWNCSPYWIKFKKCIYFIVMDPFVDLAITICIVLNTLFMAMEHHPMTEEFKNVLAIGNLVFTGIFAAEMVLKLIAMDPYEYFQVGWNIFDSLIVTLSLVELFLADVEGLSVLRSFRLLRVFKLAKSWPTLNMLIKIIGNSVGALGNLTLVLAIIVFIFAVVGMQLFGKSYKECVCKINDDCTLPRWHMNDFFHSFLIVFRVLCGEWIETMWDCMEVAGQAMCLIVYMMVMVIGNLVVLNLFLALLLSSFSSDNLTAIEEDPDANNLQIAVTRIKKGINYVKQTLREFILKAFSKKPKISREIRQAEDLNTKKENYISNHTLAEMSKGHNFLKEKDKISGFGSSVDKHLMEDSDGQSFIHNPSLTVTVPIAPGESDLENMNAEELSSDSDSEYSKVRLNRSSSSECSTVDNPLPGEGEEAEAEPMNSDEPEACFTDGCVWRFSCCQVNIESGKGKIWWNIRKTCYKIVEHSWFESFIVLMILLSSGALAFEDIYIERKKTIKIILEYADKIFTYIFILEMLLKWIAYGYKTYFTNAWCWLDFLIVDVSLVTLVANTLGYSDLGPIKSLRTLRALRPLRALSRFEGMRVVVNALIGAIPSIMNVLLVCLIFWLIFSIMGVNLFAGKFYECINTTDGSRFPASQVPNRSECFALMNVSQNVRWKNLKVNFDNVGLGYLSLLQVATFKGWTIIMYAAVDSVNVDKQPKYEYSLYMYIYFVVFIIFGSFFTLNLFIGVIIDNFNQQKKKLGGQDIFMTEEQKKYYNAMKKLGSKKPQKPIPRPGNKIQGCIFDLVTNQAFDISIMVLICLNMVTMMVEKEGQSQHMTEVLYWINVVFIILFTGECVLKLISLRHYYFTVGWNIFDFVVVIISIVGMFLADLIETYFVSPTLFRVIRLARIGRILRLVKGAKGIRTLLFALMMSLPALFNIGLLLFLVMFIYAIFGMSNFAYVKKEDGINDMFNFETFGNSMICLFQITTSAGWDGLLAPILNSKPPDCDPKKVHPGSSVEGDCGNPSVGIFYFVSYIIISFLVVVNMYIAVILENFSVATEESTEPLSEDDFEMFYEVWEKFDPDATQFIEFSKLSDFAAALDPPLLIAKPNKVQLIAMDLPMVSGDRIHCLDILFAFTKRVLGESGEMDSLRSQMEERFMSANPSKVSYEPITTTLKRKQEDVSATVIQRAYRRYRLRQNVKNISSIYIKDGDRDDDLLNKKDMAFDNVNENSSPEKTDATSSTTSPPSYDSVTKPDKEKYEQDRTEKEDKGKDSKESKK
Mu-type opioid receptor (Homo sapiens), sequence (P35372 whole entry): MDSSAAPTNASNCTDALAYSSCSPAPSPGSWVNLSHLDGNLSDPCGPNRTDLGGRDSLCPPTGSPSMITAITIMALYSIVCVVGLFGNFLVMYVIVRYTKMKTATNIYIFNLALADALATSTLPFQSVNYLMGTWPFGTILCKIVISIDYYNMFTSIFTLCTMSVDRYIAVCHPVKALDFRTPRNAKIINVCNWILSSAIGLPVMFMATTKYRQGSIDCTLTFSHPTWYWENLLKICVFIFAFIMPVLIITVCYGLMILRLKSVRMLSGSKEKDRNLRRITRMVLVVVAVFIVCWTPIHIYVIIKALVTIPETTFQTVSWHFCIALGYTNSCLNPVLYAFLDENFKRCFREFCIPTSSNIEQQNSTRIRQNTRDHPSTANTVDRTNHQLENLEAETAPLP
Sodium-dependent serotonin transporter (Rattus norvegicus), sequence (P31652 whole entry): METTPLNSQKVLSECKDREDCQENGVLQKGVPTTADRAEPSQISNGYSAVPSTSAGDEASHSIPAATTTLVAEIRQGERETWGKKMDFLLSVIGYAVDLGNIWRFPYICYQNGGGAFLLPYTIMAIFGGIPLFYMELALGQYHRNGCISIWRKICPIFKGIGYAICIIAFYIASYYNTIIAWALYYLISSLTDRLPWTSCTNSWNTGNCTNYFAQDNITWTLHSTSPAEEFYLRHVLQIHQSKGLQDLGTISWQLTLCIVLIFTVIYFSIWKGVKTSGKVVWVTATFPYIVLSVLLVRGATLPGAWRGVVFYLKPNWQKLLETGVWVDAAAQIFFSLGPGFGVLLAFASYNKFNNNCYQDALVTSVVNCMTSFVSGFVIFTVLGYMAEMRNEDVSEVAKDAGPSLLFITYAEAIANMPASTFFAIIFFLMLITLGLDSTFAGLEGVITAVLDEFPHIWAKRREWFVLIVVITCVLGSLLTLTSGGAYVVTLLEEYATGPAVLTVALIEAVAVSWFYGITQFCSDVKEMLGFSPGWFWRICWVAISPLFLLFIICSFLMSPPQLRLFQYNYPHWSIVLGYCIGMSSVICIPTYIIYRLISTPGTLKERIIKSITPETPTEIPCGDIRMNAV
Cannabinoid receptor 1 (Homo sapiens), sequence (P21554 whole entry): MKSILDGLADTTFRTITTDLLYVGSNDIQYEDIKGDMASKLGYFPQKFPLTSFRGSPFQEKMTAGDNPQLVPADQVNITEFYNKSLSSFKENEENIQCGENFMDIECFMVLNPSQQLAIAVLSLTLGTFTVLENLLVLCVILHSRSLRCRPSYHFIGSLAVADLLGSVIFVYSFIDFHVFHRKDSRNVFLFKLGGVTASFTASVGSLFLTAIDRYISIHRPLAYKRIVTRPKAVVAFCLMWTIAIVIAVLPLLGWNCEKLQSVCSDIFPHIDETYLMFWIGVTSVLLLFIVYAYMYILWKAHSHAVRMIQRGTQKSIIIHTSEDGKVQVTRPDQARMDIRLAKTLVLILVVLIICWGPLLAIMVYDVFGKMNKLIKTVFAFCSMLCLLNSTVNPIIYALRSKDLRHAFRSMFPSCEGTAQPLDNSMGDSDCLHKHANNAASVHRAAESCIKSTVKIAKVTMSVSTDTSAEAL

The term inhibition denotes the change of the read-out against control, counted positive when it falls. Usually ED50 stands for the dose that gives a 50% effect, or the effect in half of the subjects. Broadly, the AUC(0-t) is exposure summed from dosing to a finite time, without extrapolation to infinity. The AUC(0-inf) is the area under the concentration-time curve extrapolated to infinity. Lower therefore signals low exposure. What is called half-life is the time in which the quantity being followed falls by half. Read a high half-life as slow loss. As usually defined, the LD50 is the dose at which mortality reaches 50%. Broadly, the clearance is a measure of how efficiently the substance is removed, as volume per time. By bioavailability is commonly meant dose-corrected exposure relative to a reference, in per cent. High values mean much systemic uptake, low ones little systemic uptake. For `O=c1ccc(OCCCN2CCCCC2)nn1-c1ccc(Cl)c(Cl)c1`, the inhibition in [1], in data set [9], in [13], in data set [15], in data set [18] and in data set [22] was under 50% each time. Besides, the ED50 in the data set on Rattus norvegicus [2] turned out to be 18.6 mg/kg; in the data set with Mus musculus [11] (po) it was 49 mg/kg; in the data set with Rattus norvegicus [17], 16.9 mg/kg; in the data set with Rattus norvegicus [19], 51.9 mg/kg. Also, the AUC(0-t) amounted to 0.931 µg·h/mL in data set [3] and 11.7 µg·h/mL in [21]. For the same compound, the Time stood at 45.88 s in the data set with Mus musculus [4] and 41.16 s with Mus musculus [8]. Also, the Activity with Mus musculus [5] was 18282.4 mm; in the data set on Mus musculus [6], 22826.6 mm; in the data set on Mus musculus [11], “Dose-dependent effect”. In addition, the values for the AUC(0-inf) in data set [7] and in [20] were 13.4 µg·h/mL and 0.956 µg·h/mL, respectively. Besides, the half-life in data set [10] was 1.39 h. Moreover, the LD50 at 24 h in data set [12] was over 2000 mg/kg. The compound further gave a clearance in [14] of 2.96 L/h/kg. The bioavailability in data set [16] was 87.5%.
